Experimental data reported in ChEMBL document CHEMBL4033777, “Next-Generation Hypoxic Cell Radiosensitizers: Nitroimidazole Alkylsulfonamides” (J Med Chem, 2018).
≈ marks a conversion by molar mass, not a printed value.

Assays:
[1] = Solubility of the compound in alphaMEM containing 5% FCS and 1% DMSO by HPLC analysis; format: physicochemical
Summary of the method: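 Saturated drug solutions were incubated at 37 °C in αMEM with 5% FCS and 1% DMSO. Dissolved drug was quantified by HPLC.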

HCT-116 [2] = test: (§1) Hypoxia radiosensitization activity in human HCT116 cells assessed as survival ratio by measuring ratio of cell survival with radiation in absence to presence of compound at 0.81 mM preincubated for 1 hr followed by 6 to 29 Gy irradiation measured after 10 days by methylene blue staining-based cell counting method; format: functional
HCT-116 [3] = test: as §1, with “as sensitizer enhancement” for “as survival”, “of radiation dose for 1%” for “of cell”, “survival” for “survival with radiation”, “by” for “by 6 to 29 Gy”; format: functional
HCT-116 [4] = test: (§2) Hypoxia radiosensitization activity in human HCT116 cells assessed as sensitizer enhancement ratio by measuring ratio of radiation dose for 1% survival in absence to presence of compound at 0.81 mM preincubated for 1 hr followed by irradiation measured after 10 days by methylene blue staining-based cell counting method relative to misonidazole; format: functional
[5] = Electrophilicity of the compound in pH 7 phosphate buffer assessed as one-electron reduction potential
Summary of the method: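 The one-electron reduction potential was set by pulse radiolysis equilibria at pH 7.0 (2.5 mM phosphate), established within 20 µs against benzylviologen, methylviologen or triquat. ΔE came from equilibrium constants via the Nernst equation, at three concentration ratios and 22 ± 2 °C.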

HCT-116 [6] = test: Cytotoxicity against human HCT116 cells incubated for 4 hrs under anaerobic condition measured after 5 days by sulforhodamine B assay; format: functional, cell-based
Summary of the method: (§3)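 STR-authenticated, mycoplasma-free HCT116 cells in αMEM + 5% FCS were seeded at 700 cells/well and allowed 2 h to attach. Drug was added from DMSO stocks (<1% DMSO) in serial 3-fold dilutions for 4 h, oxic or anoxic (Pd-catalyst anaerobic chamber, medium pre-equilibrated ≥3 days). After washing, cells regrew for 5 days before SRB staining and IC50 determination.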

HCT-116 [7] = test: as §1, with “method relative to misonidazole” for “method”; format: functional
HCT-116 [8] = test: Cytotoxicity against human HCT116 cells incubated for 4 hrs under aerobic condition measured after 5 days by sulforhodamine B assay; format: cell-based; summary of the method: as §3
HCT-116 [9] = test: Hypoxic cytotoxicity ratio of IC50 for human HCT116 cells under oxic condition to IC50 for human HCT116 cells under anoxic condition
Summary of the method: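 HCT116 cells, 700 per well and attached 2 h, got a 4 h exposure to 3-fold serial dilutions (<1% DMSO) under air or in a Pd-catalyst anaerobic chamber with pre-equilibrated medium. Cells were washed, regrown 5 days, and stained with sulforhodamine B to give IC50. HCR = oxic IC50 / anoxic IC50.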

HCT-116 [10] = test: Cytotoxicity against human HCT116 cells at anoxic IC50 incubated for 1 hr at 21 degC by clonogenic survival assay; details: hct-116, 1 h
HCT-116 [11] = test: as §1, with “with 15 Gy” for “with”, “anoxic IC50” for “0.81 mM”, “15” for “6 to 29”; format: functional
Summary of the method: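 Anoxic HCT116 cells were seeded at 10^5/well and treated at the anoxic IC50 concentration for 1 h at room temperature. They were irradiated with 15 Gy (60Co, ~2 Gy/min) in a sealed steel box, then plated clonogenically. Colonies of >50 cells were counted […]. SR15 = survival with radiation / survival with drug + radiation.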

HCT-116 [12] = test: as §1, with “2.76” for “0.81”, “method relative to misonidazole” for “method”; format: functional
HCT-116 [13] = test: as §2, with “2.76” for “0.81”; format: functional
HCT-116 [14] = test: as §2, with “2.76” for “0.81”, “method” for “method relative to misonidazole”; format: functional
HCT-116 [15] = test: as §1, with “2.76” for “0.81”; format: functional
HCT-116 [16] = test: as §2, with “4.39” for “0.81”; format: functional
HCT-116 [17] = test: as §1, with “4.39” for “0.81”, “method relative to misonidazole” for “method”; format: functional
HCT-116 [18] = test: as §1, with “4.39” for “0.81”; format: functional
HCT-116 [19] = test: as §2, with “4.39” for “0.81”, “method” for “method relative to misonidazole”; format: functional
HCT-116 [20] = test: as §2, with “5” for “0.81”; format: functional
HCT-116 [21] = test: as §1, with “5” for “0.81”; format: functional
HCT-116 [22] = test: as §2, with “5” for “0.81”, “method” for “method relative to misonidazole”; format: functional
HCT-116 [23] = test: as §1, with “5” for “0.81”, “method relative to misonidazole” for “method”; format: functional
HCT-116 [24] = test: as §1, with “0.82” for “0.81”, “method relative to misonidazole” for “method”; format: functional
HCT-116 [25] = test: as §1, with “0.82” for “0.81”; format: functional
HCT-116 [26] = test: as §2, with “0.82” for “0.81”, “method” for “method relative to misonidazole”; format: functional
HCT-116 [27] = test: as §2, with “0.82” for “0.81”; format: functional

O=[N+]([O-])c1nccn1CCS(=O)(=O)NCCO
solubility [1]: 75.3 mM (≈ 19.9 mg/mL) | Ratio (HCT-116 [2]): 4.2 | Ratio (HCT-116 [3]): 1.27 | fold change (FC) (HCT-116 [4]): 0.92 | Activity [5]: -391 mV | IC50 (HCT-116 [6]): 0.8 mM | fold change (FC) (HCT-116 [7]): 0.54 | IC50 (HCT-116 [8]): 0.38 to 4.8 mM | Ratio IC50 (HCT-116 [9]): 8 | Activity (HCT-116 [10]): Non-Toxic | Ratio (HCT-116 [11]): 12

Cc1ncc([N+](=O)[O-])n1CCS(=O)(=O)NCCCN1CCOCC1
fold change (FC) (HCT-116 [12]): 3.96 | solubility [1]: > 55.2 mM | fold change (FC) (HCT-116 [13]): 1.2 | Ratio (HCT-116 [14]): 1.68 | IC50 (HCT-116 [6]): 2.8 mM | Ratio (HCT-116 [15]): 28 | Ratio IC50 (HCT-116 [9]): 0.8 | Activity (HCT-116 [10]): Non-Toxic | Ratio (HCT-116 [11]): 8

COCCNS(=O)(=O)CCn1cncc1[N+](=O)[O-]
solubility [1]: 24.4 mM (≈ 6.79 mg/mL) | Activity [5]: -450 mV | IC50 (HCT-116 [6]): 4.4 mM | fold change (FC) (HCT-116 [16]): 1.08 | fold change (FC) (HCT-116 [17]): 2.23 | Ratio IC50 (HCT-116 [9]): 2.5 | Activity (HCT-116 [10]): Non-Toxic | Ratio (HCT-116 [11]): 122 | Ratio (HCT-116 [18]): 26 | Ratio (HCT-116 [19]): 1.56

O=[N+]([O-])c1cncn1CCS(=O)(=O)NCCO
solubility [1]: 69.3 mM (≈ 18.3 mg/mL) | fold change (FC) (HCT-116 [20]): 1.23 | IC50 (HCT-116 [6]): 5.3 mM | Ratio (HCT-116 [21]): 163 | Ratio (HCT-116 [22]): 1.81 | Ratio IC50 (HCT-116 [9]): 2 | Activity (HCT-116 [10]): Non-Toxic | Ratio (HCT-116 [11]): 282 | fold change (FC) (HCT-116 [23]): 12.1

Cc1ncc([N+](=O)[O-])n1CCS(=O)(=O)NCCN(C)C
solubility [1]: 46.8 mM (≈ 14.3 mg/mL) | fold change (FC) (HCT-116 [24]): 1.51 | Ratio (HCT-116 [25]): 14.9 | Ratio (HCT-116 [26]): 1.57 | IC50 (HCT-116 [6]): 0.8 mM | Ratio IC50 (HCT-116 [9]): 6 | Activity (HCT-116 [10]): Non-Toxic | Ratio (HCT-116 [11]): 11 | fold change (FC) (HCT-116 [27]): 1.06
